Results as given in ChEMBL document CHEMBL4020760, “Discovery of a Small Molecule Probe That Post-Translationally Stabilizes the Survival Motor Neuron Protein for the Treatment of Spinal Muscular Atrophy” (J Med Chem, 2017).
Activity calls are given as the source filed them. The rule behind the calls is not given here.

Key:
[1] = Fraction unbound in mouse plasma; format: ADME, cell-free
Method in brief: (§1)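 Plasma protein binding measured in mouse and human plasma and expressed as percent free.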

[2] = Fraction unbound in human plasma; format: ADME, cell-free; method in brief: as §1
[3] = molecular target: Survival motor neuron protein (Homo sapiens) (UniProt Q16637); assay: Stabilization of human SMN protein expressed in HEK293 cells expressing SMN2 promoter after 24 hrs by luciferase reporter gene assay relative to control; format: cell-based
Survival motor neuron protein (Homo sapiens), sequence (Q16637 whole entry, the tested form may be a part): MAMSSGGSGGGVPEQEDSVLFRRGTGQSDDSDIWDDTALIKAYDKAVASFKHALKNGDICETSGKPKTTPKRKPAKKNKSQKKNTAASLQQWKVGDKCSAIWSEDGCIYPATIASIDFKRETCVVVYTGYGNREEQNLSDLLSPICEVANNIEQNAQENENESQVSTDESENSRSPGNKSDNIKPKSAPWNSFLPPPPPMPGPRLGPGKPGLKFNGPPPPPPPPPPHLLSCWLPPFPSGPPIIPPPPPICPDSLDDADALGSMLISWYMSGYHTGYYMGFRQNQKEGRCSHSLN
Method in brief: (§2)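 SMN2-luc reporter cells seeded at 25,000/well overnight, then treated 24 h with six doses (3-fold serial dilutions, top final 10 or 30 μM), 0.1% DMSO. Firefly and Renilla luciferase read by dual-luciferase assay, normalized to DMSO as percent; EC50 and maximal activation from curves. Mean ± SEM, ≥3 trials.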

[4] = molecular target: Survival motor neuron protein (Homo sapiens) (UniProt Q16637); assay: Stabilization of SMN protein in 3813T fibroblasts derived from human SMA patient assessed as increase in SMN protein level at 2 uM after 48 hrs by SDS-PAGE and immunoblot
Method in brief: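 hTERT-immortalized SMA patient 3813T fibroblasts seeded at 6000/well, next day dosed for 48 h at indicated concentrations, 0.1% DMSO. Lysed in boiling buffer (150 mM NaCl, 10 mM Tris pH 8.0, 2% SDS), run on 10% SDS-PAGE, SMN immunoblotted, normalized to tubulin or actin as fold over DMSO; one-way ANOVA with Dunnett.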

Plasma [5] = assay: Cmax in mouse plasma at 20 mg/kg, po; format: ADME, organism-based; parameters: dose 20 mg/kg, route oral; conditions: in vivo
[6] = Drug degradation in 0.1 to 1 N HCL after 1 to 24 hrs by LC-MS method
Method in brief: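 Compound held in 0.1 N and 1 N HCl at 37 °C for 24 h; aliquots taken at 1, 2, 4, 6 and 24 h and analysed by LCMS for percent degradation.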

Plasma [7] = assay: AUC (0 to 24 hrs) in mouse plasma at 20 mg/kg, ip; format: ADME, organism-based; parameters: dose 20 mg/kg, time < 24 hr, route intraperitoneal; conditions: in vivo
Plasma [8] = assay: AUC (0 to 24 hrs) in mouse plasma at 20 mg/kg, po; format: ADME, organism-based; parameters: dose 20 mg/kg, time < 24 hr, route oral; conditions: in vivo
[9] = AUC (0 to 24 hrs) in mouse brain at 20 mg/kg, ip; format: ADME, organism-based; parameters: time < 24 hr, dose 20 mg/kg, route intraperitoneal
[10] = AUC (0 to 24 hrs) in mouse brain at 20 mg/kg, po; format: ADME, organism-based; parameters: time < 24 hr, dose 20 mg/kg, route oral
Plasma [11] = assay: Tmax in mouse plasma at 20 mg/kg, ip; format: ADME, organism-based; conditions: in vivo
Plasma [12] = assay: Tmax in mouse plasma at 20 mg/kg, po; format: ADME, organism-based; conditions: in vivo
Brain [13] = assay: Tmax in mouse brain at 20 mg/kg, po; format: ADME, organism-based; conditions: in vivo
Plasma [14] = assay: Half life in mouse plasma at 20 mg/kg, po; format: ADME, organism-based; conditions: in vivo
Brain [15] = assay: Half life in mouse brain at 20 mg/kg, ip; format: ADME, organism-based; conditions: in vivo
HEK293 [16] = assay: Effect on human luciferase-tagged SMN mRNA expressed in HEK293 cells assessed as SMN exon 7 included transcript at 1 and 10 uM after 24 hrs by qRT-PCR relative to GAPDH mRNA expression; format: cell-based
Method in brief: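 SMN2-luciferase reporter cells treated with compound; total RNA isolated with Trizol, DNase I treated and reverse transcribed. SYBR Green qPCR for SMN exon 7-included and full-length transcripts, with GAPDH as reference.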

HEK293 [17] = assay: Effect on basal level of polyubiquitinated protein in HEK293 cells at 1 and 10 uM incubated for 2 hrs by SDS-PAGE analysis; format: cell-based; conditions: human, hek293, 2 h
Method in brief: (§3)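 HEK293 cells pretreated 2 h with test compound or MG-132 (1 and 10 μM), then DMSO or cycloheximide (10 μM) added and incubated a further 6 h; final DMSO 0.2%. Lysates run on 4–15% gradient SDS-PAGE; anti-ubiquitin blot for polyubiquitinated proteins, tubulin as loading control.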

Liver = assay: Half life in human liver microsomes; format: ADME, microsome
Method in brief: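 Compound stability in mouse and human liver microsomes, expressed as half-life in min.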

SH-SY5Y = assay: Cytotoxicity against human SH-SY5Y cells assessed as reduction in cell viability at 100 times EC50 concentration after 48 hrs by CellTiter 96 AQueous one solution cell proliferation assay; format: cell-based
Method in brief: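 SH-SY5Y cells seeded at 10,000/well, next day treated with graded compound doses in duplicate for 48 h, 0.2% DMSO constant; CellTiter 96 AQueous One reagent added for the last 4 h; cycloheximide 200 ng/mL as toxicity control.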

[18] = molecular target: Survival motor neuron protein (Homo sapiens) (UniProt Q16637); assay: Stabilization of human SMN protein expressed in HEK293 cells at 10 to 30 uM after 24 hrs by luciferase reporter gene assay; format: cell-based; method in brief: as §2
HEK293 [19] = assay: Effect on cycloheximide-induced reduction in basal level of polyubiquitinated protein level in HEK293 cells at 1 uM pretreated for 2 hrs followed by cycloheximide addition measured after 6 hrs by SDS-PAGE analysis; format: functional, cell-based; conditions: Homo sapiens; method in brief: as §3
[20] = molecular target: Survival motor neuron protein (Homo sapiens) (UniProt Q16637); assay: Stabilization of human luc fused SMN protein expressed in HEK293 cells at 10 uM after 24 hrs in presence of 10 uM cycloheximide by luciferase reporter gene assay; format: cell-based
Method in brief: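 SMN2-luciferase reporter cells were maintained in high-glucose DMEM with 10% FBS, Pen/Strep and hygromycin at 37 °C. They were treated at the same time with cycloheximide (10 μM), to block protein synthesis, and with compound or DMSO. Cells were lysed at set time points, and SMN2-luc (firefly) and Renilla-luc activities were read by dual-luciferase assay.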

CYP2C19 = CYP2C19 (Homo sapiens, UniProt P33261); assay: Inhibition of CYP2C19 (unknown origin) at 10 uM; format: ADME
CYP2C19, sequence (P33261 whole entry): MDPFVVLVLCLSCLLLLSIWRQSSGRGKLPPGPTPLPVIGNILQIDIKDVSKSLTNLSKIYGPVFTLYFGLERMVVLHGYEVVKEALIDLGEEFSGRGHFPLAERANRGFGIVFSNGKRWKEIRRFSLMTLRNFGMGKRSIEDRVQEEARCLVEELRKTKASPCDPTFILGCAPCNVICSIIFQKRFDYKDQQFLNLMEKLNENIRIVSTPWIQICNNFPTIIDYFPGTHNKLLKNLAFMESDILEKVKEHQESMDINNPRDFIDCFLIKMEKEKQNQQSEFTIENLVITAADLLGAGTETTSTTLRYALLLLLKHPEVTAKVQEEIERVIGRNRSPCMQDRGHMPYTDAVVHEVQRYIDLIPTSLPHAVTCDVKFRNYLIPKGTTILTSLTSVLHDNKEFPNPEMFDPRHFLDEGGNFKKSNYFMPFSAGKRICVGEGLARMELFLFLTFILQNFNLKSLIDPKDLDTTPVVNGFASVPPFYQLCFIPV

CYP2D6 = CYP2D6 (Homo sapiens, UniProt P10635); assay: Inhibition of CYP2D6 (unknown origin) at 10 uM; format: ADME
CYP2D6, sequence (P10635 whole entry): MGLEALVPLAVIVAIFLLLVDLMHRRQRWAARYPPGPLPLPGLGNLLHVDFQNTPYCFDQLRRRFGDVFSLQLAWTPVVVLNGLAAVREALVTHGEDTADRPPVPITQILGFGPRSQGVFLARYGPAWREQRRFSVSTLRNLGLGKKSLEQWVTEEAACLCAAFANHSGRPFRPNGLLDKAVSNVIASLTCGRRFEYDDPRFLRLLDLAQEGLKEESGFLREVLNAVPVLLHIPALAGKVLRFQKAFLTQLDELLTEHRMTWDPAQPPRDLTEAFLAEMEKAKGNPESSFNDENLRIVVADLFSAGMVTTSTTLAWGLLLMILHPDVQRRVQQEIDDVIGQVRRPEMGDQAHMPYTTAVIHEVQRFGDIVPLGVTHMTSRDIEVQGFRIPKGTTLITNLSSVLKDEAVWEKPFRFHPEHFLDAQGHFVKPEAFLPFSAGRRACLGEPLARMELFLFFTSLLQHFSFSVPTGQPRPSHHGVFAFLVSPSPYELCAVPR

CYP3A4 = CYP3A4 (Homo sapiens, UniProt P08684); assay: Inhibition of CYP3A4 (unknown origin) at 10 uM; format: ADME
CYP3A4, sequence (P08684 whole entry): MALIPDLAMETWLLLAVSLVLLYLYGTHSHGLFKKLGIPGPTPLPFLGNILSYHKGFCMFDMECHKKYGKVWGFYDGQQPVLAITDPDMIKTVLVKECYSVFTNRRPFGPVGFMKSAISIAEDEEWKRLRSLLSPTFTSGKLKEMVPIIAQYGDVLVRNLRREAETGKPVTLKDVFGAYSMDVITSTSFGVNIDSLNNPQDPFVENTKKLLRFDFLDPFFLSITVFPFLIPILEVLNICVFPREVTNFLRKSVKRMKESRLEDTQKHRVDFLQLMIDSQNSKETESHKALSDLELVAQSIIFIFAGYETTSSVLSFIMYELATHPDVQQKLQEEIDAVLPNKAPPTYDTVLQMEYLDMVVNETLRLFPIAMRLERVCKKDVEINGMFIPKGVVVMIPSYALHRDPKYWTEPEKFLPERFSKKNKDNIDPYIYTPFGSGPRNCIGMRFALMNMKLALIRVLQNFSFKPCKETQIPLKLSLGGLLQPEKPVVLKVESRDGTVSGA

[21] = molecular target: Voltage-gated inwardly rectifying potassium channel KCNH2 (Homo sapiens, UniProt Q12809); assay: Inhibition of human ERG at 10 uM
Voltage-gated inwardly rectifying potassium channel KCNH2, sequence (Q12809 whole entry): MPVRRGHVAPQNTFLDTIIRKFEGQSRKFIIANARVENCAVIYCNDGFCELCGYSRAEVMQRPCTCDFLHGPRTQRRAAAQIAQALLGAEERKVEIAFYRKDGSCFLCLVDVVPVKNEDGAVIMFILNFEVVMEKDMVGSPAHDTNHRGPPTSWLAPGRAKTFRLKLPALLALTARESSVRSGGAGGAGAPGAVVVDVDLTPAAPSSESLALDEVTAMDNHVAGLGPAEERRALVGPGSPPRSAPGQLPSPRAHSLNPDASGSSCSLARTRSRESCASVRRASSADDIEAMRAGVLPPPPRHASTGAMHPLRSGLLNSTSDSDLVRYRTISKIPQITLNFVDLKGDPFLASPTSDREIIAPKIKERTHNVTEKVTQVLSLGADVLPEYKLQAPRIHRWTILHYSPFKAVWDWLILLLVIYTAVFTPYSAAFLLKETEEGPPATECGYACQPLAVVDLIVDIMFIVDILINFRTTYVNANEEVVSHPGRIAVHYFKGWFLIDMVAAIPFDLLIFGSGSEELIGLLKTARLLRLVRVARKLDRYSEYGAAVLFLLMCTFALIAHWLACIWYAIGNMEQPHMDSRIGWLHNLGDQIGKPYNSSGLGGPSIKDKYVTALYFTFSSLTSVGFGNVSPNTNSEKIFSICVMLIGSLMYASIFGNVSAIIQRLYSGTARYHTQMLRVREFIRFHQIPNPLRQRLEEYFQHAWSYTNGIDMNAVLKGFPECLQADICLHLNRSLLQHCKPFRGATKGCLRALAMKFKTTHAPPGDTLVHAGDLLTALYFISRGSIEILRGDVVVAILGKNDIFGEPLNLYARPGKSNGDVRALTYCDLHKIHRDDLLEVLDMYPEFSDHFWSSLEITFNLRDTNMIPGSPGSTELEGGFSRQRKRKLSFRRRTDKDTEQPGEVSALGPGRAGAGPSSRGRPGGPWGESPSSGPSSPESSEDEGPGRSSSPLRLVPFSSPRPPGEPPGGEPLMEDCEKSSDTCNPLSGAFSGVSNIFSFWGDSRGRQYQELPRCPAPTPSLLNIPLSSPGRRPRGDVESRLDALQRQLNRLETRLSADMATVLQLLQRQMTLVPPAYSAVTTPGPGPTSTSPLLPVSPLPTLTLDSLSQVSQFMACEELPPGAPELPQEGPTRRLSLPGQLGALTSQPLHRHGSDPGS

Renilla [22] = assay: Effect on renilla recombinant luciferase protein
[23] = molecular target: Survival motor neuron protein (Homo sapiens) (UniProt Q16637); assay: Stabilization of human SMN protein expressed in HEK293 cells expressing SMN2 promoter assessed as additive effect on SMN stabilization in presence of 0.1: 0.3 to 10:30 ratio of LDN-76070 to compound after 24 hrs by luciferase reporter gene assay; format: cell-based
Method in brief: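 SMN2 reporter cells exposed 24 h to the two compounds alone or combined at constant ratio, DMSO held at 0.2%, and SMN-luc read. Theoretical additive effect taken as the sum of the single-agent activities.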

Renilla [24] = assay: Effect on renilla recombinant luciferase protein expressed in HEK293 cells at 10 uM after 24 hrs in presence of 10 uM cycloheximide by renilla luciferase reporter gene assay; format: cell-based
Method in brief: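 SMN2-luc reporter cells given cycloheximide (10 μM) together with compound (10 μM) or DMSO. Lysed at set time points; SMN-luc and Renilla-luc activities measured.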

[25] = molecular target: Survival motor neuron protein (Homo sapiens) (UniProt Q16637); assay: Stabilization of SMN protein in 3813T fibroblasts derived from human SMA patient assessed as increase in SMN protein level after 48 hrs by SDS-PAGE and immunoblot
[26] = molecular target: Survival motor neuron protein (Homo sapiens) (UniProt Q16637); assay: Stabilization of SMN protein in 3813T fibroblasts derived from human SMA patient assessed as increase in SMN protein level at 2 uM after 48 hrs by SDS-PAGE and immunoblot

Question: For `O=C(Nc1ncc(C2(O)CCC2)s1)c1ccc(F)c(Cl)c1`, which fraction unbound [1] is on record?
Answer: 0.047

Question: What about the fraction unbound [2] of the same compound?
Answer: 0.035

Question: And the Activity [3]?
Answer: 190%

Question: What about the fold change (FC) [4] of the same compound?
Answer: 2

Question: And the Cmax (Plasma [5])?
Answer: 286 ng/mL

Question: What about the Drug degradation [6] of the same compound?
Answer: < 5%

Question: What about the AUC (Plasma [7]) of the same compound?
Answer: 34291 ng·h/mL

Question: What about the AUC (Plasma [8]) of the same compound?
Answer: 1641 ng·h/mL

Question: And the AUC(0-t) at 24 h [9]?
Answer: 51300 ng·h/mL

Question: And the AUC(0-t) at 24 h [10]?
Answer: 2220 ng·h/mL

Question: What about the Tmax (Plasma [11]) of the same compound?
Answer: 0.5 h

Question: And the Tmax (Plasma [12])?
Answer: 0.5 h

Question: And the Tmax (Brain [13])?
Answer: 0.5 h

Question: What about the t1/2 (Plasma [14]) of the same compound?
Answer: 3.4 h

Question: And the t1/2 (Brain [15])?
Answer: 1.9 h

Question: And the Activity (HEK293 [16])?
Answer: inactive

Question: What about the Activity (HEK293 [17]) of the same compound?
Answer: Non-Toxic

Question: What about the t1/2 (Liver) of the same compound?
Answer: > 2 h

Question: And the Activity (SH-SY5Y)?
Answer: Non-Toxic

Question: What about the Activity [18] of the same compound?
Answer: Active

Question: What about the Activity (HEK293 [19]) of the same compound?
Answer: inactive

Question: And the Activity [20]?
Answer: Active

Question: What about the inhibition at 10 µM (CYP2C19) of the same compound?
Answer: < 50%

Question: What about the inhibition at 10 µM (CYP2D6) of the same compound?
Answer: < 50%

Question: And the inhibition at 10 µM (CYP3A4)?
Answer: < 50%

Question: What about the “inhibition (INH)” value [21] of the same compound?
Answer: Not Active

Question: What about the Activity (Renilla [22]) of the same compound?
Answer: inactive

Question: And the Activity [23]?
Answer: Active

Question: What about the Activity (Renilla [24]) of the same compound?
Answer: inactive

Question: And the Activity [25]?
Answer: Dose-dependent effect

Question: And the fold change (FC) [26]?
Answer: 2
